Key:
Format in all cases: functional
[1] = test system: Mus musculus; assay: Trypanocidal Activity at I.C.E. value 0.24 when administered subcutaneously.
Summary of the method: (§1)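 Blood-stage T. rhodesiense infection came from a standard inoculum lethal to all untreated mice. Drug was given by subcutaneous injection to groups of five mice. Survival beyond 30 days counted as cure. […] Sub-curative doses scored 0, and data were normalized at each dose.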

[2] = test system: Mus musculus; assay: Trypanocidal Activity at I.C.E. value 0.52 when administered subcutaneously.; summary of the method: as §1
[3] = test system: Mus musculus; assay: Trypanocidal Activity at I.C.E. value 0.47 when administered subcutaneously.; summary of the method: as §1
[4] = test system: Mus musculus; assay: Trypanocidal Activity at I.C.E. value 0.32 when administered subcutaneously.; summary of the method: as §1
[5] = test system: Mus musculus; assay: Trypanocidal Activity at I.C.E. value 0.36 when administered subcutaneously.
[6] = test system: Mus musculus; assay: Trypanocidal Activity at I.C.E. value 0.17 when administered subcutaneously.
[7] = test system: Trypanosoma brucei rhodesiense; assay: In Vitro measurement of inhibition of thymidine uptake in cell culture of Trypanosoma rhodesiense; settings: read-out: ID50 (the source's name)
Summary of the method: (§2)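 Parasites harvested from infected rats and incubated 3 h across a drug concentration series, usually 0.1–100 µg/mL. Incorporation of radiolabeled thymidine measured. ID50 is the concentration (µg/mL) producing 50% inhibition.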

[8] = test system: Trypanosoma brucei rhodesiense; assay: In Vitro measurement of inhibition of leucine uptake in cell culture of Trypanosoma rhodesiense; settings: read-out: ID50 (the source's name)
Summary of the method: (§3)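 Trypanosomes harvested from infected rats, cultured 3 h with several concentrations of drug, usually 0.1–100 µg/mL. Radiolabeled L-leucine uptake measured. ID50 is the concentration in µg/mL giving 50% inhibition of incorporation.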

[9] = test system: Mus musculus; assay: Trypanocidal Activity at I.C.E. value 0.45 when administered subcutaneously.; summary of the method: as §1
[10] = test system: Mus musculus; assay: Trypanocidal Activity at I.C.E. value 0.29 when administered subcutaneously.; summary of the method: as §1
[11] = test system: Mus musculus; assay: Trypanocidal Activity at I.C.E. value 0.57 when administered subcutaneously.
Summary of the method: (§4)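 Mice, in groups of five per dose, were given a standard inoculum of blood-stage T. rhodesiense that is lethal to all untreated controls, then dosed subcutaneously. Usually 11 dose levels were used (2^n × 0.42 mg/kg).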

[12] = test system: Mus musculus; assay: Trypanocidal Activity at I.C.E. value 0.57 when administered perorally.
[13] = test system: Mus musculus; assay: Trypanocidal Activity at I.C.E. value 0.44 when administered subcutaneously.; summary of the method: as §1
[14] = test system: Mus musculus; assay: Trypanocidal Activity at I.C.E. value 0.16 when administered subcutaneously.
[15] = test system: Mus musculus; assay: Trypanocidal Activity at I.C.E. value 0.65 when administered subcutaneously.; summary of the method: as §4
[16] = test system: Mus musculus; assay: Trypanocidal Activity at I.C.E. value 0.38 when administered subcutaneously.; summary of the method: as §1
[17] = test system: Mus musculus; assay: Trypanocidal Activity at I.C.E. value 0.34 when administered subcutaneously.; summary of the method: as §1
[18] = test system: Trypanosoma brucei rhodesiense; assay: In Vitro measurement of inhibition of Leucine uptake in cell culture of Trypanosoma rhodesiense.; settings: read-out: ID50 (the source's name); summary of the method: as §3
[19] = test system: Trypanosoma brucei rhodesiense; assay: In Vitro measurement of inhibition of thymidine uptake in cell culture of Trypanosoma rhodesiense.; settings: read-out: ID50 (the source's name); summary of the method: as §2
[20] = test system: Mus musculus; assay: Trypanocidal Activity at I.C.E. value 0.39 when administered subcutaneously.; summary of the method: as §1

Which CD50 [1] does the source give for Br.Cc1ccn2cc(-c3ccc(/C=N/NC(=N)N4CCN(C)CC4)cc3)[n+](C)c2c1.[Br-] here?
The CD50 was 3.3 mg/kg.

Which CD50 [2] does the source give for Br.CCNC(=N)N/N=C/c1ccc(OCc2cn3c(C)cccc3[n+]2C)cc1.[Br-] here?
The CD50 was 0.4 mg/kg.

With Br.CCCC/N=C(/NCCCC)N/N=C/c1ccc(-c2cn3ccc(C)cc3[n+]2C)cc1.[Br-] as the compound, how does the CD50 [1] read?
Its CD50 is 53 mg/kg.

With Br.Cc1c(-c2ccc(/C=N/NC(=N)N3CCCC3)cc2)[n+](C)c2ccccn12.[Br-] as the compound, how does the CD50 [3] read?
The CD50 was 0.2 mg/kg.

For Br.C/N=C(/NC)N/N=C/c1ccc(OCc2cn3c(C)cccc3[n+]2C)cc1.[Br-], which CD50 [4] is on record?
The CD50 was 3.3 mg/kg.

Which CD50 [5] does the source give for Br.C=CC[n+]1c(-c2ccc(/C=N/NC(=N)N)cc2)cn2ccccc21.[Br-] here?
Its CD50 is 0.4 mg/kg.

CC(=O)Nc1ccc(-c2cn3ccc4ccccc4c3[n+]2C)cc1.[Br-] was tested. Which CD50 [6] did it give?
Its CD50 is 212 mg/kg.

What about the IC50 [7] of the same compound?
The IC50 was 3.2 µg/mL.

And the IC50 [8]?
Its IC50 is 5.2 µg/mL.

With Br.Cc1c(-c2ccc(/C=N/NC(=N)N)cc2)[n+](C)c2ccccn12.[Br-] as the compound, how does the CD50 [9] read?
Its CD50 is 0.2 mg/kg.

What does the source list for Br.C[n+]1c(-c2ccc(/C=N/NC(=N)N)cc2)c([N+](=O)[O-])n2ccccc21.[Br-]?
IC50 [7]: 2.7 µg/mL; CD50 [10]: 3.3 mg/kg; IC50 [8]: 1.7 µg/mL

How did the CD50 [3] turn out when Br.COc1ccc2n(c1)cc(-c1ccc(/C=N/NC(=N)SC)cc1)[n+]2C.[Br-] was run?
Its CD50 is 13 mg/kg.

Which CD50 [11] does the source give for C[n+]1c(-c2ccc(/C=N/NC(=O)c3ccc(N)cc3)cc2)cn2ccccc21.Cc1ccc(S(=O)(=O)[O-])cc1 here?
The CD50 was 0.8 mg/kg.

With Cc1ccc(S(=O)(=O)N/N=C/c2ccc(-c3cn4ccccc4[n+]3C)cc2)cc1.[Br-] as the compound, how does the CD50 [6] read?
The CD50 was 53 mg/kg.

With Br.Cn1c(COc2ccc(/C=N/NC3=NCCCN3)cc2)[n+](C)c2ccccc21.[Br-] as the compound, how does the CD50 [12] read?
The CD50 was 6.6 mg/kg.

And the CD50 [2]?
The CD50 was 1.6 mg/kg.

What about the IC50 [7] of the same compound?
The IC50 was 4.4 µg/mL.

And the IC50 [8]?
The IC50 was > 10 µg/mL.

With Cc1ccc(S(=O)(=O)[O-])cc1.Cc1cccc2n1cc(-c1ccc(COc3ccc(/C=N/NC(=O)c4ccc(N)cc4)cc3)cc1)[n+]2C as the compound, how does the CD50 [13] read?
The CD50 was 13 mg/kg.

For Br.CCSc1ccc2n(c1)cc(-c1ccc(/C=N/NC(=N)SC)cc1)[n+]2C.[Br-], which CD50 [14] is on record?
Its CD50 is 106 mg/kg.

How did the CD50 [15] turn out when C[n+]1c(-c2ccc(/C=N/NC(=N)N)cc2)cn2ccsc21.Cc1ccc(S(=O)(=O)O)cc1.Cc1ccc(S(=O)(=O)[O-])cc1 was run?
The CD50 was 0.4 mg/kg.

What about the IC50 [7] of the same compound?
Its IC50 is 1.4 µg/mL.

And the IC50 [8]?
Its IC50 is 1.3 µg/mL.

For Br.C/N=C(/N/N=C/c1ccc(-c2cn3ccc(C)cc3[n+]2C)cc1)SC.[Br-], which CD50 [16] is on record?
Its CD50 is 26 mg/kg.

Which results are given for C[n+]1c(-c2ccc(/C=N/NC(=N)NO)cc2)cn2ccsc21.Cc1ccc(S(=O)(=O)O)cc1.Cc1ccc(S(=O)(=O)[O-])cc1?
CD50 [2]: 0.8 mg/kg; IC50 [7]: 2 µg/mL; IC50 [8]: 1.7 µg/mL

How did the CD50 [3] turn out when Br.C[n+]1c(COc2ccc(/C=N/NC(=N)N)cc2)cn2ccccc21.[Br-] was run?
The CD50 was 0.1 mg/kg.

And the IC50 [7]?
Its IC50 is 0.8 µg/mL.

What about the IC50 [8] of the same compound?
The IC50 was 0.9 µg/mL.

Cc1ccc(S(=O)(=O)O)cc1.Cc1ccc(S(=O)(=O)[O-])cc1.Cc1cccc2n1cc(/C=N/NC(=N)NO)[n+]2C was tested. Which CD50 [6] did it give?
The CD50 was 106 mg/kg.

With Br.C/N=C(\NC)N/N=C/c1ccc(OCc2n(C)c3ccccc3[n+]2C)cc1.[Br-] as the compound, how does the CD50 [17] read?
The CD50 was 3.3 mg/kg.

Br.C[n+]1c(-c2ccc(/C=N/NC(=N)NCCN3CCOCC3)cc2)cn2ccccc21.[Br-] was tested. Which CD50 [16] did it give?
Its CD50 is 0.8 mg/kg.

What about the IC50 [18] of the same compound?
Its IC50 is 11.7 µg/mL.

What about the IC50 [19] of the same compound?
Its IC50 is 2.3 µg/mL.

Which results are given for Cc1ccc2n(c1)cc(-c1ccc(/C=N/Nc3cc(N)[nH]n3)cc1)[n+]2C.[Br-]?
IC50 [7]: > 10 µg/mL; CD50 [10]: 26 mg/kg; IC50 [8]: > 10 µg/mL

With Cc1ccc2n(c1)cc(-c1ccc(/C=N/Nc3nc[nH]n3)cc1)[n+]2C.[Br-] as the compound, how does the CD50 [20] read?
Its CD50 is 13 mg/kg.

What about the IC50 [7] of the same compound?
Its IC50 is 3.8 µg/mL.

C[n+]1c(-c2ccc(/C=N/Nc3cc(N)[nH]n3)cc2)cn2ccccc21.[Br-] was tested. Which CD50 [10] did it give?
The CD50 was 13 mg/kg.

C[n+]1c(-c2ccc(C(=N)NO)cc2)cn2ccccc21.[Cl-] was tested. Which CD50 [10] did it give?
The CD50 was 53 mg/kg.

How did the CD50 [16] turn out when Br.CC(Cc1ccncc1)NC(=N)N/N=C/c1ccc(-c2cn3ccccc3[n+]2C)cc1.[Br-] (centres undefined) was run?
The CD50 was 0.8 mg/kg.

Cc1ccc2n(c1)cc(-c1ccc(C(=N)NO)cc1)[n+]2C.[Cl-] was tested. Which CD50 [14] did it give?
The CD50 was 106 mg/kg.

What does the source list for C[n+]1c(COc2ccc(/C=N/Nc3nc[nH]n3)cc2)cn2ccccc21.[Br-]?
IC50 [7]: 0.5 µg/mL; IC50 [8]: > 10 µg/mL

For Br.CC(Cc1c[nH]cn1)NC(=N)N/N=C/c1ccc(-c2cn3ccccc3[n+]2C)cc1.[Br-] (centres undefined), which CD50 [16] is on record?
The CD50 was 1.6 mg/kg.

Source: ChEMBL document CHEMBL1124947, “Cationic antiprotozoal drugs. Trypanocidal activity of 2-(4'-formylphenyl)imidazo[1,2-a]pyridinium guanylhydrazones and related derivatives of quaternary heteroaromatic compounds” (J Med Chem, 1990)
